According to ChEMBL document CHEMBL2407023, “trans-Resveratrol in Gnetum gnemon protects against oxidative-stress-induced endothelial senescence” (J Nat Prod, 2013):
Calls of active or inactive are those of the source. The rule behind the calls is not given here.

Legend:
[1] = target: T1, NAD-dependent protein deacetylase sirtuin-1 (Homo sapiens) (UniProt Q96EB6); experiment: Induction of SIRT1-mediated TFAM expression in H2O2-induced HUVEC pretreated for 1 day followed by compound washout and H2O2-treatment measured after 10 days by RT-PCR analysis; type: cell-based
T1 sequence (whole entry): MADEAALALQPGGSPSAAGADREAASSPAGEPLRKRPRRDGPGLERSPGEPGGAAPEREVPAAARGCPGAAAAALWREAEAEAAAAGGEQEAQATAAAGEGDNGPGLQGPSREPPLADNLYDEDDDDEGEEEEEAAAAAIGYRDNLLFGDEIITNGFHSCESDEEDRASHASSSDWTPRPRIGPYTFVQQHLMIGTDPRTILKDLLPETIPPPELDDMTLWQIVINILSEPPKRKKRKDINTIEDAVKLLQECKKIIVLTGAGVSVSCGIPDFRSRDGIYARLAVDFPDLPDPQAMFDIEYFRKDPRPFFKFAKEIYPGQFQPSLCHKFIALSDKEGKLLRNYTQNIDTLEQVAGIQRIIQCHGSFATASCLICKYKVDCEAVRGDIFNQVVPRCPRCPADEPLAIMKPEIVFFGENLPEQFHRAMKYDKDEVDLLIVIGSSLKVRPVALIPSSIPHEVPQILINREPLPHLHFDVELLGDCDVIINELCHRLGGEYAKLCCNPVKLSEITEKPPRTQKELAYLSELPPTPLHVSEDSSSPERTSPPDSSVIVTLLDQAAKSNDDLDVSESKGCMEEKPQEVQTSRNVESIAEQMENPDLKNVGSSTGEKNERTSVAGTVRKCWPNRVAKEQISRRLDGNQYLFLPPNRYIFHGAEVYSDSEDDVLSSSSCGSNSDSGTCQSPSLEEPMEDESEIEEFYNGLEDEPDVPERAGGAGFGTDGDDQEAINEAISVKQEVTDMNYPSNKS
Method in brief: (§1)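 HUVEC were treated with compound at 100 μmol/L and H2O2 as in the senescence protocol. Total RNA was DNase-treated, then reverse transcribed with random hexamers and oligo d(T). mRNA was quantified by SYBR green real-time PCR relative to β-actin. Primer quality was checked by dissociation curves, standard-curve slopes and no-RT reactions.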

HUVEC [2] = experiment: Inhibition of H2O2-induced HUVEC senescence pretreated for 1 day followed by compound washout and H2O2-treatment measured after 10 days by SA-beta galactosidase staining-based assay; type: functional, cell-based; details: Homo sapiens
Method in brief: (§2)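 HUVEC at PDL 10−11 were grown to 80% confluence and pretreated 1 day with compound at 100 μmol/L (vehicle 0.05% DMSO). After washing, they received 100 μmol/L H2O2 for 1 h and were reseeded at 1 × 10^6 per dish. Culture continued 10 days with compound. Fixed cells were scored for SA-βgal-positive proportion, with hematoxylin counterstain for morphology; n = 3.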

HUVEC [3] = experiment: Effect on eNOS expression in H2O2-induced HUVEC pretreated for 1 day followed by compound washout and H2O2-treatment measured after 10 days by immunoblotting analysis; type: functional, cell-based; details: Homo sapiens
Method in brief: (§3)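 HUVEC at PDL 10−11 were pretreated 1 day with compound at 100 μmol/L in EGM-2 (vehicle 0.05% DMSO). Cells were washed and exposed to 100 μmol/L H2O2 for 1 h. They were then reseeded and cultured 10 days with compound. Lysates were made in Tris/NP40/SDS buffer with protease and phosphatase inhibitors and immunoblotted. β-actin was the loading reference, with ECL detection.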

HUVEC [4] = experiment: Induction of mitochondrial biogenesis in H2O2-induced HUVEC at 100 umol/L pretreated for 1 day followed by compound washout and H2O2-treatment measured after 10 days by MitoTracker Red staining-based assay; type: functional, cell-based; details: Homo sapiens
Method in brief: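 HUVEC were grown in chamber slides to 80% confluence and treated with compound at 100 μmol/L plus H2O2. At 10 days after H2O2, cells were stained 15 min with 100 nM MitoTracker Red CMXRos in prewarmed medium. Nuclei were counterstained with DAPI and cells imaged by fluorescence microscopy.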

[5] = target: T1, NAD-dependent protein deacetylase sirtuin-1 (Homo sapiens); experiment: Activation of SIRT1 (unknown origin) by fluorescence assay
Method in brief: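 HUVEC exposed to compounds at 100 μmol/L were assayed for SIRT1 activity with a fluorescent SIRT1 activity kit, following the manufacturer's protocol. NAD+ was the positive control. Comparison was against vehicle control, n = 3.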

HUVEC [6] = experiment: Effect on PAI-1 expression in H2O2-induced HUVEC pretreated for 1 day followed by compound washout and H2O2-treatment measured after 10 days by immunoblotting analysis; type: functional, cell-based; details: Homo sapiens; method in brief: as §3
HUVEC [7] = experiment: Inhibition of H2O2-induced HUVEC senescence assessed as change in cellular morphology pretreated for 1 day followed by compound washout and H2O2-treatment measured after 10 days by hematoxylin staining-based assay; type: functional, cell-based; details: Homo sapiens; method in brief: as §2
HUVEC [8] = experiment: Effect on SIRT1 expression in H2O2-induced HUVEC pretreated for 1 day followed by compound washout and H2O2-treatment measured after 10 days by immunoblotting analysis; type: functional, cell-based; details: Homo sapiens; method in brief: as §3
HUVEC [9] = experiment: Effect on p53 expression in H2O2-induced HUVEC pretreated for 1 day followed by compound washout and H2O2-treatment measured after 10 days by immunoblotting analysis; type: functional, cell-based; details: Homo sapiens; method in brief: as §3
[10] = target: T1, NAD-dependent protein deacetylase sirtuin-1 (Homo sapiens); experiment: Induction of SIRT1-mediated NRF-1 expression in H2O2-induced HUVEC pretreated for 1 day followed by compound washout and H2O2-treatment measured after 10 days by RT-PCR analysis; type: cell-based; method in brief: as §1

Activity [1]: Active | inhibition (HUVEC [2]): Active | Activity [5]: Active | Activity [10]: Active
Structure (SMILES): Oc1ccc(/C=C/c2cc(O)cc(O)c2)cc1
Activity (HUVEC [3]): Active | Activity (HUVEC [4]): Active | Activity (HUVEC [6]): Active | inhibition (HUVEC [7]): Active | Activity (HUVEC [8]): Active | Activity (HUVEC [9]): Active
